The record followed here is ChEMBL document CHEMBL3616436, “Synthesis, cytotoxicity and antimicrobial activity of thiourea derivatives incorporating 3-(trifluoromethyl)phenyl moiety” (Eur J Med Chem, 2015).

As usually defined, the EC50 is the concentration needed to bring the measured effect to its halfway point. What is called MIC is the least concentration at which growth counts as inhibited. By CC50 is commonly meant the concentration giving 50% cytotoxicity.

≈ marks a conversion by molar mass, not a printed value. Calls of active or inactive are those of the source. No cut-off for these calls is given here.

For data set [1], the system named is Vesicular stomatitis virus. Briefly: Antiviral activity against Vesicular stomatitis virus ATCC VR 1540 infected in African green monkey Vero 76 cells assessed as reduction of virus-plaque formation after 2 days by crystal violet staining. The class given is functional, organism-based. The following applies: ATCC VR 1540, Vero, 48 h.
Data set [2] has as its system Staphylococcus aureus. Briefly: Ratio of ciprofloxacin MIC to compound MIC for hospital methicillin-resistant Staphylococcus aureus 54/05 after 18 hrs by twofold serial microdilution method. It is filed as functional. In a few lines:
(§1)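 Ratio of MICs for ciprofloxacin and test agent, each from twofold serial broth microdilution in Mueller-Hinton broth following CLSI guidelines. DMSO stock was diluted in sterile water to 0.125–512 µg/mL, with a final inoculum of 10^5 CFU/mL.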

Data set [3] concerns Staphylococcus aureus. The experiment in a line: Ratio of ciprofloxacin MIC to compound MIC for hospital methicillin-resistant Staphylococcus aureus 81/05 after 18 hrs by twofold serial microdilution method. The class given is functional. In a few lines:
as §1
A general note: In broth dilution the organism is exposed to a series of concentrations in liquid medium.

For data set [4], the system named is Mammalian orthoreovirus 1. The experiment in a line: Antiviral activity against Reovirus type-1 ATCC VR-214 infected in BHK cells assessed as protection against virus-induced cytopathogenicity after 3 to 4 days by MTT assay. It is filed as functional, cell-based. The following applies: Mammalian orthoreovirus 1, ATCC VR-214, BHK. In outline:
(§2)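 Cells seeded in 96-well plates (BHK 5x10^4, MDBK 3x10^4 cells/well), grown overnight to confluence, infected at m.o.i. 0.01 (BHK for Reo-1, MDBK for BVDV); serial compound dilutions in maintenance medium with 0.5% inactivated FBS added after 1 h; viability by MTT after 3–4 days at 37°C; EC50 for 50% protection by linear regression.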

Data set [5] deals with Staphylococcus aureus. Briefly: Antimicrobial activity against Staphylococcus aureus NCTC 4163 at 400 ug after 18 hrs by disc-diffusion method. The following applies: NCTC 4163, 18 h, read-out: IZ. It is filed as functional. In a few lines:
(§3)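 Disc diffusion on Mueller-Hinton II agar per CLSI; 9 mm paper discs loaded with 400 µg compound from DMSO solution, dried, placed on agar; growth inhibition zone diameter read after 18 h at 35°C.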

For data set [6], the system named is Staphylococcus aureus. The experiment in a line: Antimicrobial activity against Staphylococcus aureus ATCC 6538 at 400 ug after 18 hrs by disc-diffusion method. It is filed as functional. The note with it: ATCC 6538, 18 h, read-out: IZ. In outline:
as §3
(In general: Agar diffusion results depend on both activity and mobility in agar.)

The test system of data set [7] is Staphylococcus epidermidis. Briefly: Ratio of ciprofloxacin MIC to compound MIC for hospital methicillin-resistant Staphylococcus epidermidis 23/04 after 18 hrs by twofold serial microdilution method. It is filed as functional. In outline: as §1
Data set [8] has as its system Staphylococcus aureus. Briefly: Antimicrobial activity against Staphylococcus aureus ATCC 29213 after 18 hrs by twofold serial microdilution method. It is filed as functional. The note with it: ATCC 29213, 18 h.
Data set [9] deals with Staphylococcus aureus. The experiment in a line: Ratio of ciprofloxacin MIC to compound MIC for hospital methicillin-resistant Staphylococcus aureus 80/05 after 18 hrs by twofold serial microdilution method. It is filed as functional. In a few lines: as §1
In data set [10] the test system is Staphylococcus aureus. The experiment in a line: Ratio of ciprofloxacin MIC to compound MIC for hospital methicillin-resistant Staphylococcus aureus 57/05 after 18 hrs by twofold serial microdilution method. The class given is functional. In outline: as §1
Data set [11] deals with Staphylococcus epidermidis. Briefly: Ratio of ciprofloxacin MIC to compound MIC for hospital methicillin-resistant Staphylococcus epidermidis 63/04 after 18 hrs by twofold serial microdilution method. The class given is functional. In outline: as §1
For data set [12], the system named is Staphylococcus aureus. Briefly: Antimicrobial activity against hospital methicillin-resistant Staphylococcus aureus 522/11 after 18 hrs by twofold serial microdilution method. It is filed as functional. The note with it: 522/11, 18 h. In a few lines:
(§4)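 Twofold serial microdilution in Mueller-Hinton broth. Compound stock was made in DMSO and diluted in sterile water. Tested range was 0.125–512 µg/mL. Final inoculum was 10^5 CFU/mL. Plates were incubated 18 h at 35 °C. MIC is the lowest concentration preventing visible growth.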

For the next data set, the system named is Bacillus subtilis. The experiment in a line: Antimicrobial activity against Bacillus subtilis ATCC 6633 at 400 ug after 18 hrs by disc-diffusion method. It is filed as functional. The following applies: ATCC 6633, 18 h, read-out: IZ. In a few lines: as §3
Another data set deals with Coxsackievirus B5. The experiment in a line: Antiviral activity against Human coxsackievirus B5 ATCC VR-29 infected in African green monkey Vero 76 cells assessed as reduction of virus-plaque formation after 3 days by crystal violet staining. The note with it: Enterovirus B, ATCC VR-29, Vero, 72 h. The class given is functional, organism-based. In a few lines: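 Plaque reduction: Vero-76 at 2x10^5 cells/well grown to confluent monolayers, infected 2 h at 50–100 PFU/well; after removing unadsorbed virus, overlay of D-MEM, 1% inactivated FBS, 0.75% methylcellulose with or without serial compound dilutions; 3 days at 37°C, fixed and stained with crystal violet in 50% ethanol, plaques counted; EC50 by linear regression.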

In data set [13] the test system is Staphylococcus aureus. The experiment in a line: Antimicrobial activity against hospital methicillin-resistant Staphylococcus aureus 57/05 after 18 hrs by twofold serial microdilution method. The class given is functional. The note with it: 57/05, 18 h. In outline: as §4
For data set [14], the system named is Staphylococcus epidermidis. Briefly: Ratio of ciprofloxacin MIC to compound MIC for hospital methicillin-resistant Staphylococcus epidermidis 62/04 after 18 hrs by twofold serial microdilution method. It is filed as functional. In outline:
as §1

For the next data set, the system named is Vaccinia virus. The experiment in a line: Antiviral activity against Human Vaccinia virus ATCC VR-1549 infected in African green monkey Vero 76 cells assessed as reduction of virus-plaque formation after 3 days by crystal violet staining. The class given is functional, organism-based. The note with it: Orthopoxvirus vaccinia, ATCC VR-1549, Vero, 72 h.
In the next data set the test system is Enterococcus faecalis. Briefly: Antimicrobial activity against Enterococcus faecalis ATCC 29212 at 400 ug after 18 hrs by disc-diffusion method. The following applies: for zone of inhibition at 400 µg/disc: ATCC 29212, 18 h, read-out: IZ. The class given is functional. In a few lines: as §3
Another data set concerns Yellow fever virus. Briefly: Antiviral activity against Yellow fever virus 17D infected in BHK cells assessed as protection against virus-induced cytopathogenicity after 3 to 4 days by MTT assay. It is filed as functional, cell-based.
A short description of data set [15]: Cytotoxicity against bovine MDBK cells assessed as cell viability after 48 to 96 hrs by MTT assay. The class given is cell-based, Bos taurus. The note with it: cattle. For orientation: Tetrazolium assays rely on reduction of a dye to a coloured formazan, in cell work by metabolically active cells.
In the next data set the test system is Proteus vulgaris. Briefly: Antimicrobial activity against Proteus vulgaris NCTC 4635 at 400 ug after 18 hrs by disc-diffusion method. The class given is functional. In a few lines:
as §3

In data set [16] the test system is Staphylococcus aureus. The experiment in a line: Antimicrobial activity against Staphylococcus aureus NCTC 4163 after 18 hrs by twofold serial microdilution method. It is filed as functional. The note with it: NCTC 4163, 18 h.
A short description of data set [17]: Antiviral activity against Bovine viral diarrhea virus 1-NADL ATCC VR-534 infected in MDBK cells assessed as protection against virus-induced cytopathogenicity after 3 to 4 days by MTT assay. The class given is functional, cell-based. The following applies: Bovine viral diarrhea virus isolates and strains, ATCC VR-534, MDBK. In a few lines:
as §2

In data set [18] the test system is Staphylococcus epidermidis. The experiment in a line: Antimicrobial activity against hospital methicillin-resistant Staphylococcus epidermidis 23/04 after 18 hrs by twofold serial microdilution method. The class given is functional. The following applies: 23/04, 18 h. In a few lines:
as §4

The subject of data set [19] is Staphylococcus aureus. The experiment in a line: Ratio of ciprofloxacin MIC to compound MIC for hospital methicillin-resistant Staphylococcus aureus 522/11 after 18 hrs by twofold serial microdilution method. It is filed as functional. In a few lines: as §1
Data set [20] is described as follows: Cytotoxicity against human MT4 cells. It is filed as cell-based.
For data set [21], the system named is Staphylococcus aureus. Briefly: Antimicrobial activity against Staphylococcus aureus ATCC 6538 after 18 hrs by twofold serial microdilution method. The class given is functional. The note with it: ATCC 6538, 18 h.
Data set [22] deals with Staphylococcus aureus. Briefly: Antimicrobial activity against Staphylococcus aureus ATCC 25923 after 18 hrs by twofold serial microdilution method. It is filed as functional. The note with it: ATCC 25923, 18 h.
The subject of data set [23] is Staphylococcus epidermidis. Briefly: Ratio of ciprofloxacin MIC to compound MIC for hospital methicillin-resistant Staphylococcus epidermidis 24/04 after 18 hrs by twofold serial microdilution method. The class given is functional.
Data set [24] relates to Staphylococcus epidermidis. Briefly: Ratio of ciprofloxacin MIC to compound MIC for hospital methicillin-resistant Staphylococcus epidermidis 76/04 after 18 hrs by twofold serial microdilution method. It is filed as functional. In outline: as §1
The subject of data set [25] is Staphylococcus epidermidis. Briefly: Ratio of ciprofloxacin MIC to compound MIC for hospital methicillin-resistant Staphylococcus epidermidis […]/[…] after 18 hrs by twofold serial microdilution method. It is filed as functional, 16/04.

As to `FC(F)(F)c1cccc(NC(S)=NCc2ccccc2)c1`, the EC50 in [1] was > 35 µM; in data set [4], > 45 µM; with Coxsackievirus B5 it was > 35 µM; with Vaccinia virus, > 35 µM; in the data set on Yellow fever virus, > 45 µM; in [17] it was > 40 µM. For the same molecule, the Ratio (with Staphylococcus aureus [2]; in the data set on Staphylococcus aureus [3]; in data set [7]; in the data set with Staphylococcus aureus [9]; with Staphylococcus aureus [10]; in data set [11]) was 128 each time. Also, the Ratio (in data set [14]; in the data set on Staphylococcus aureus [19]; in data set [23]; in [24]; in data set [25]) was 128 each time. In addition, the zone of inhibition at 400 µg/disc was found to be 18 mm in the data set on Staphylococcus aureus [5], 15 mm with Staphylococcus aureus [6] and 16 mm in the data set with Bacillus subtilis. Besides, the MIC with Staphylococcus aureus [8] is 8 µg/mL (≈ 25.8 µM); in the data set with Staphylococcus aureus [12], 16 µg/mL (≈ 51.6 µM); in the data set on Staphylococcus aureus [13] it was 8 µg/mL (≈ 25.8 µM); in the data set on Staphylococcus aureus [16], 16 µg/mL (≈ 51.6 µM); in data set [18] it was 16 µg/mL (≈ 51.6 µM); in the data set on Staphylococcus aureus [21], 8 µg/mL (≈ 25.8 µM). The molecule also registered an MIC with Staphylococcus aureus [22] of 16 µg/mL (≈ 51.6 µM). For the same molecule, the “inhibition zone (IZ)” value in the data set on Enterococcus faecalis and in the data set with Proteus vulgaris was “inactive” in each case. Moreover, the figures for the CC50 in data set [15] and in data set [20] were 40 µM and 45 µM, respectively.

Consider `FC(F)(F)c1cccc(NC(S)=Nc2ccc(Cl)c(Cl)c2)c1`, for which the EC50 in [1] was > 16 µM; in data set [4], > 9.5 µM; with Coxsackievirus B5 it was > 16 µM; with Vaccinia virus, > 16 µM; in the data set on Yellow fever virus, > 9.5 µM; in [17] it was > 10 µM. For the same molecule, the Ratio (in the data set on Staphylococcus aureus [2]; in the data set with Staphylococcus aureus [3]; in data set [7]; with Staphylococcus aureus [9]; with Staphylococcus aureus [10]; in data set [11]) was 128 in each case. In addition, the Ratio (in [14]; with Staphylococcus aureus [19]; in [23]; in data set [24]; in [25]) was 128 each time. The zone of inhibition at 400 µg/disc came out at 15 mm in the data set on Staphylococcus aureus [5], 14 mm in the data set on Staphylococcus aureus [6], 11 mm in the data set with Bacillus subtilis and 12 mm in the data set on Enterococcus faecalis. In addition, the MIC in the data set on Staphylococcus aureus [8] stood at 0.5 µg/mL (≈ 1.37 µM); against Staphylococcus aureus [12], 1 µg/mL (≈ 2.74 µM); in the data set on Staphylococcus aureus [13], 2 µg/mL (≈ 5.48 µM); against Staphylococcus aureus [16] it was 0.5 µg/mL (≈ 1.37 µM); in data set [18], 1 µg/mL (≈ 2.74 µM); with Staphylococcus aureus [21], 0.5 µg/mL (≈ 1.37 µM). Moreover, the MIC against Staphylococcus aureus [22] stood at 0.5 µg/mL (≈ 1.37 µM). Besides, the “inhibition zone (IZ)” value in the data set on Proteus vulgaris is “inactive”.

On to `O=C(O)c1cn(C2CC2)c2cc(N3CCNCC3)c(F)cc2c1=O` [CIPROFLOXACIN], for which the zone of inhibition at 400 µg/disc in the data set with Staphylococcus aureus [5] stood at 26 mm; with Staphylococcus aureus [6] it was 28 mm; with Bacillus subtilis it was 40 mm; in the data set with Enterococcus faecalis, 15 mm; in the data set with Proteus vulgaris (NCTC 4635, 18 h, read-out: IZ), 36 mm. Further, the MIC with Staphylococcus aureus [8] was determined as 0.5 µg/mL (≈ 1.51 µM); with Staphylococcus aureus [12], 128 µg/mL (≈ 386 µM); against Staphylococcus aureus [13] it was 128 µg/mL (≈ 386 µM); in the data set on Staphylococcus aureus [16] it was 0.25 µg/mL (≈ 0.754 µM); in [18], 2 µg/mL (≈ 6.04 µM); in the data set on Staphylococcus aureus [21], 0.25 µg/mL (≈ 0.754 µM). In the data set with Staphylococcus aureus [22], this molecule showed an MIC of 0.5 µg/mL (≈ 1.51 µM).
